Shown are actives, neighbours in structure and some others; about 2.1% of the full set was active somewhere.
Runt-SMMHC FRET: Runt domain-CBFb-SMMHC interaction inhibition. Cerulean-Runt/Venus-CBFb-SMMHC FRET ratio 530/480, 1 h. inhibition, % at 20 µM. 220,000 tested, 0.74% active. AID 1434;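 active = mean inhibition across duplicate retests at 20 µM reaching about 50%, limit read from the data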;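 also: inhibitors lower the FRET ratio by blocking Runt binding to CBFb-SMMHC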
pCIP destab: p/CIP protein destabilization; F442A p/CIP-EGFP cells, EGFP fluorescence, 16 h; 290,000 tested, 0.01% active; decrease of EGFP signal, % at 10 µM; Q05BA5;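 active = EGFP signal decrease of at least 30% at 10 µM or well 3 SD below plate mean, unless failing retest; inactive = the rest, including hits failing retest or dose response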
Runt-CBFb FRET: blocks binding of human RUNX1 Runt domain to CBFb; Q01196+Q13951; Cerulean-Runt/Venus-CBFb FRET ratio 530/480, 1 h; AID 1496; inhibition, % at 20 µM; 220,000 tested, 0.46% active;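 active = inhibition over about 50% at 20 µM in the single-dose screen, limit read from the data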
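Buffer or medium: Tris pH 7.5 buffer with BSA. Assay system: Cerulean-labeled Runt domain protein. Amount: each fluorescent fusion protein 100 nM. Read-out basis: loss of energy transfer signal. Incubation: 1 h compound exposure, room temperature. Probe or stimulus: Venus-CBFb binding partner, 100 nM. Detection: FRET, excitation 422 nm, emission at 530 and 480 nm.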
Hck Nef HTS: blocks Nef-activated human Hck kinase | P08631 | Recombinant Hck-YEEI plus Nef, Z-Lyte FRET kinase assay | inhibition, % at 20 µM | 220,000 tested, 0.68% active | AID 463187;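 active = Hck-Nef kinase inhibition above about 50%, limit read from the data; inactive = inhibition below that limit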
DSG3 Ab inh: blocks pemphigus antibody binding to human desmoglein-3 | binding (percent of control), % at 10 µM | AID 588358 | DSG3-coupled beads, scFv-anti-DSG3-GFP binding, flow cytometry; stronger effect = lower value | 310,000 tested, 0.48% active;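 active = binding more than 3 SD below its plate's average and above zero; inconclusive = below that plate limit but binding exactly zero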;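 also: hits lower antibody fragment binding to DSG3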
RanGTP-Impb inh: disruptors of Ran-importin-beta complex formation – biochemical, FRET, CFP-Ran, YFP-importin-beta, homogeneous, primary screen; cell-free CFP-Ran/YFP-importin-beta FRET ratio; inhibition, % (no concentration beside the values); 300,000 tested, 1.1% active; AID 2216;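 active = more than half of the replicate wells show a fall in the fluorescence ratio signal beyond about 16%, limit read from the data, passing the limit was not always enough; inconclusive = exactly half of the replicate wells pass the set limit; inactive = fewer than half of replicates pass the limit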
Of the large screens only hits and unclear results are named; the others gave an inactive call.

COc1ccc(N(CC(=O)N/N=C(\C)c2ccc(OC)c(OC)c2)S(=O)(=O)c2ccccc2)cc1	RanGTP-Impb inh inconclusive (no result: Runt-SMMHC FRET, Runt-CBFb FRET, Hck Nef HTS)
CC(C)Cn1nc(NC(=O)c2ccco2)c2cc3ccccc3nc21	RanGTP-Impb inh 51
N#C/C(=C\Nc1ccc2cn[nH]c2c1)c1nc(-c2ccccc2)cs1	none
CC(=O)N1CCc2c(sc(NC(=O)Cc3ccccc3)c2C(N)=O)C1	none (no result: Runt-SMMHC FRET, Runt-CBFb FRET, Hck Nef HTS)
O=C(O)c1ccc(Nc2c3ccccc3nc3ccccc23)cc1	DSG3 Ab inh inconclusive, RanGTP-Impb inh 20 (no result: Runt-SMMHC FRET, Runt-CBFb FRET, Hck Nef HTS)
COc1ccc(NC(=O)CN(C)CC(=O)Nc2ccc(N3CCOCC3)cc2)c([N+](=O)[O-])c1	DSG3 Ab inh 67.1, RanGTP-Impb inh inconclusive
CCn1nc(NC(=O)c2ccco2)c2cc3ccccc3nc21	RanGTP-Impb inh 30
CCCCNC(=O)c1cc2c(=O)n3cccc(C)c3nc2n(Cc2ccccc2)c1=N	Runt-SMMHC FRET 62, RanGTP-Impb inh 188
Cc1ccc(S(=O)(=O)N2CCC(C(=O)N3CCCC(C(F)(F)F)C3)CC2)cc1C (configuration not stated)	none (no result: Runt-SMMHC FRET, pCIP destab, Runt-CBFb FRET, Hck Nef HTS)
Cc1ccc(C(=O)NCCn2c(N)c(C#N)c3nc4ccccc4nc32)cc1	Runt-SMMHC FRET 79, Runt-CBFb FRET 98, RanGTP-Impb inh 58
CC1=C(C#N)C(=O)N(C2CCS(=O)(=O)C2)C(=O)/C1=C\c1ccco1 (configuration not stated)	Hck Nef HTS 100 (no result: DSG3 Ab inh)
CNC(=O)c1c(NC(=O)c2ccc(S(=O)(=O)N3CCCCC3)cc2)sc2c1CCN(C(C)C)C2	RanGTP-Impb inh 93.3 (no result: Runt-SMMHC FRET, Runt-CBFb FRET, Hck Nef HTS)
COc1cc(Nc2nc(-c3ccccc3)c3cc(C)ccc3n2)cc(OC)c1OC	none
CCCCNC(=O)c1cc2c(=O)n3cccc(C)c3nc2n1C	none (no result: Hck Nef HTS, DSG3 Ab inh, RanGTP-Impb inh)
CCCCc1nnc(NC(=O)C(C)Sc2nc(O)c(Cc3ccccc3)c(=O)[nH]2)s1 (configuration not stated)	none
COCCN1C=C(C(=O)OC)C(c2ccc3c(c2)OCO3)C(C(=O)OC)=C1	none
COc1cc(Cn2c(N)c(C#N)c3nc4ccccc4nc32)cc(OC)c1	Runt-SMMHC FRET 113, Runt-CBFb FRET 72, RanGTP-Impb inh 38
COC(=O)c1c(N(S(C)(=O)=O)S(C)(=O)=O)sc2c1CCN(c1ncc(C(F)(F)F)cc1Cl)C2	Runt-SMMHC FRET 79, Runt-CBFb FRET 65
CCNC(=O)C1=C(O)c2sccc2N(C)S1(=O)=O	Runt-SMMHC FRET 65.3, RanGTP-Impb inh 75.7
CC(C)(C)Nc1c2ccccc2nc2ccccc12	RanGTP-Impb inh 28 (no result: Runt-SMMHC FRET, Runt-CBFb FRET, Hck Nef HTS)
CC1C(=O)N2CCCc3cc(S(=O)(=O)N4CCC(C(N)=O)CC4)cc1c32 (configuration not stated)	none (no result: Runt-SMMHC FRET, Runt-CBFb FRET, Hck Nef HTS, DSG3 Ab inh)
Cc1ncc(CO)c(/C=N/NC(=O)c2cc3c(s2)CCCC3)c1O	Runt-SMMHC FRET 91.9, RanGTP-Impb inh 49.8
O=C(CCc1ccccc1)N=C1SC2CS(=O)(=O)CC2N1Cc1ccccc1 (configuration not stated)	none (no result: Runt-SMMHC FRET, Runt-CBFb FRET, Hck Nef HTS)
COc1ccc(S(=O)(=O)N2CCOCC2)cc1NC(=O)C1CCN(S(=O)(=O)c2ccc(Cl)cc2)CC1	none (no result: Runt-SMMHC FRET, pCIP destab, Runt-CBFb FRET, Hck Nef HTS, RanGTP-Impb inh)
Cc1ncc(CO)c(/C=N/NC(=S)Nc2ccc(Cl)c(Cl)c2)c1O	none
COc1cccc(Cn2c(N)c(C#N)c3nc4ccccc4nc32)c1OC	none
COc1cc(C=C2C(=O)c3ccccc3C2=O)cc(OC)c1OC	none
COc1ccc(NC(=O)c2ccc3c(c2)C(=O)N(Cc2ccncc2)C3=O)cc1S(N)(=O)=O	DSG3 Ab inh 69 (no result: Runt-SMMHC FRET, pCIP destab, Runt-CBFb FRET, Hck Nef HTS, RanGTP-Impb inh)
O=C(Cn1nc(C(=O)O)c2ccccc2c1=O)Nc1ccc(Cl)c(S(=O)(=O)N2CCOCC2)c1	DSG3 Ab inh 69.5 (no result: Runt-SMMHC FRET, pCIP destab, Runt-CBFb FRET, Hck Nef HTS, RanGTP-Impb inh)
O=C(O)c1ccc(Nc2nc(-c3ccccc3)nc3ccccc23)cc1	none (no result: Runt-SMMHC FRET, Runt-CBFb FRET, Hck Nef HTS)
CCCN(CCC)CC(O)Cn1cc(/C=C/C(=O)c2ccccc2)c2ccccc21 (configuration not stated)	RanGTP-Impb inh 29 (no result: DSG3 Ab inh)
COc1ccc(C2C3=C(CC(C)(C)CC3=O)Nc3c2c(=O)[nH]c2nc(C)nn32)cc1 (configuration not stated)	Runt-SMMHC FRET 134.6, Runt-CBFb FRET 87.4, RanGTP-Impb inh 46.0
Cc1ccc(C)c(N2N=C(C(=O)Nc3ccc(N4CCOCC4)cc3)CCC2=O)c1	none (no result: Runt-SMMHC FRET, pCIP destab, Runt-CBFb FRET, Hck Nef HTS, RanGTP-Impb inh)
CSc1cccc(NC(=O)c2ccc(NC3=NC4CS(=O)(=O)CC4S3)cc2)c1 (configuration not stated)	RanGTP-Impb inh inconclusive (no result: Runt-SMMHC FRET, Runt-CBFb FRET, Hck Nef HTS)
c1ccc2c(NCCc3c[nH]c4ccccc34)c3ccccc3nc2c1	RanGTP-Impb inh 91 (no result: Runt-SMMHC FRET, Runt-CBFb FRET, Hck Nef HTS)
